The values below come from ChEMBL document CHEMBL5653631, “A Potent and Selective ULK1 Inhibitor Suppresses Autophagy and Sensitizes Cancer Cells to Nutrient Stress” (iScience, 2018).

Test [1] deals with T1, Activin receptor type-1B (Homo sapiens) (UniProt P36896).
T1 sequence (whole entry): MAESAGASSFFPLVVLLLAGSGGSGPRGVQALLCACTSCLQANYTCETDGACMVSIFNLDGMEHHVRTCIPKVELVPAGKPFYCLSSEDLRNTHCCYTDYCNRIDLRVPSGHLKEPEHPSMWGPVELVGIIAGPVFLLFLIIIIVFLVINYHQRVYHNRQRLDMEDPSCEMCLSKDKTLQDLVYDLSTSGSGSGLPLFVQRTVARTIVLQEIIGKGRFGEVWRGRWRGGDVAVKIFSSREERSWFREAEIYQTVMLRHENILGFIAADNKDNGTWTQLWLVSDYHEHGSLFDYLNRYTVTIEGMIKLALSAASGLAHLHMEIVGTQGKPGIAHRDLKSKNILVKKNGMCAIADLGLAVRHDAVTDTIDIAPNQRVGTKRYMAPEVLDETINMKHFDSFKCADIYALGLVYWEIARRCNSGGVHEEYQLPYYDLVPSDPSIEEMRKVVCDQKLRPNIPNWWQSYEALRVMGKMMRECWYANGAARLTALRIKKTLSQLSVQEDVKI
Put plainly: Inhibition of human recombinant ALK4 at 40 nM in presence of ATP by radiometric assay relative to control. The procedure, abridged:
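Panel of 327 recombinant human kinases, each assayed in vitro by radiometric activity assay in duplicate at a single inhibitor concentration per compound, chosen with reference to its ULK1 inhibition. Activity remaining was expressed as percent of vehicle control, and percent inhibition was calculated as 100 minus percent activity remaining.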

Test [2] addresses Serine/threonine-protein kinase PLK3 (Homo sapiens) (UniProt Q9H4B4). As to the kind of experiment: Inhibition of human recombinant PLK3 at 40 nM in presence of ATP by radiometric assay relative to control.
Test [3] concerns the target 5'-AMP-activated protein kinase catalytic subunit alpha-1 (Homo sapiens) (UniProt Q13131). As to the kind of experiment: Inhibition of human recombinant AMPKa1 at 40 nM related to control ULK1. The procedure, abridged: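 Radiometric activity assays in a panel of 327 human recombinant kinases, each run in duplicate at one inhibitor concentration. Activity remaining is expressed as percent of vehicle control, and percent inhibition is calculated as 100% minus percent activity remaining.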

Test [4] has as its target Misshapen-like kinase 1 (Homo sapiens) (UniProt Q8N4C8). As to the kind of experiment: Inhibition of human recombinant MINK at 40 nM related to control ULK1.
For test [5], the species on record is Homo sapiens. Put plainly: Inhibition of human recombinant p70S6K at 40 nM related to control ULK1.
For test [6], the target named is T2, Testis-specific serine/threonine-protein kinase 4 (Homo sapiens) (UniProt Q6SA08).
T2 sequence (whole entry): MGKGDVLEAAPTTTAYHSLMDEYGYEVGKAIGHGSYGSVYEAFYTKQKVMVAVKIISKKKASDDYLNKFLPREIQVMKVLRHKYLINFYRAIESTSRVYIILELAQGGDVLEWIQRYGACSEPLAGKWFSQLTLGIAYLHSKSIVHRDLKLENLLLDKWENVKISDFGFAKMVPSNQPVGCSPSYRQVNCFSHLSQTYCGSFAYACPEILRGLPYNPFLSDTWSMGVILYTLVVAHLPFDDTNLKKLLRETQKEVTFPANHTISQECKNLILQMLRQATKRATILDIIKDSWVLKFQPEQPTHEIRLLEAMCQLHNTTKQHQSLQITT
Put plainly: Inhibition of human recombinant TSSK4 at 40 nM related to control ULK1.

Test [7] addresses T3, Dual specificity tyrosine-phosphorylation-regulated kinase 2 (Homo sapiens) (UniProt Q92630).
T3 sequence (whole entry): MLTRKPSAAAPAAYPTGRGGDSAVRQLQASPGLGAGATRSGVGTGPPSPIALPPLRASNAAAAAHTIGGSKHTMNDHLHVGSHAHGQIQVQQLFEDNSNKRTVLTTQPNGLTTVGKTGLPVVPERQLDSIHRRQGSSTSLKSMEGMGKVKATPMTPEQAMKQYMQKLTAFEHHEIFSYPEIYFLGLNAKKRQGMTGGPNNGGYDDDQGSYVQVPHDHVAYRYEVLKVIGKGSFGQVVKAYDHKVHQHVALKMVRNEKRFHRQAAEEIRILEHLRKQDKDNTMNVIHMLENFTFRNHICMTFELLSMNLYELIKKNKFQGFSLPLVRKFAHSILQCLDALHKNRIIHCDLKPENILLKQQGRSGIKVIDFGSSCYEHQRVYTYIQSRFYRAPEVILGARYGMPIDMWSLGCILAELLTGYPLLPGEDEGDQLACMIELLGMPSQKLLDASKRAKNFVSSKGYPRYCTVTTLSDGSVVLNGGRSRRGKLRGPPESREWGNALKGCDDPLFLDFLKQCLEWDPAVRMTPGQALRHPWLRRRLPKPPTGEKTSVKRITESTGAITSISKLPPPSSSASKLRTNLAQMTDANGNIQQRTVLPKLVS
As to the kind of experiment: Inhibition of human recombinant DYRK2 at 500 nM in presence of ATP by radiometric assay relative to control.

Test [8] concerns the target Homeodomain-interacting protein kinase 1 (Homo sapiens) (UniProt Q86Z02). As to the kind of experiment: Inhibition of human recombinant HIPK1 at 500 nM in presence of ATP by radiometric assay relative to control.
Test [9] deals with Ephrin type-A receptor 4 (Homo sapiens) (UniProt P54764). Put plainly: Inhibition of human recombinant EphA4 at 500 nM related to control ULK1.
Ephrin type-A receptor 4 (Homo sapiens), sequence (P54764 whole entry): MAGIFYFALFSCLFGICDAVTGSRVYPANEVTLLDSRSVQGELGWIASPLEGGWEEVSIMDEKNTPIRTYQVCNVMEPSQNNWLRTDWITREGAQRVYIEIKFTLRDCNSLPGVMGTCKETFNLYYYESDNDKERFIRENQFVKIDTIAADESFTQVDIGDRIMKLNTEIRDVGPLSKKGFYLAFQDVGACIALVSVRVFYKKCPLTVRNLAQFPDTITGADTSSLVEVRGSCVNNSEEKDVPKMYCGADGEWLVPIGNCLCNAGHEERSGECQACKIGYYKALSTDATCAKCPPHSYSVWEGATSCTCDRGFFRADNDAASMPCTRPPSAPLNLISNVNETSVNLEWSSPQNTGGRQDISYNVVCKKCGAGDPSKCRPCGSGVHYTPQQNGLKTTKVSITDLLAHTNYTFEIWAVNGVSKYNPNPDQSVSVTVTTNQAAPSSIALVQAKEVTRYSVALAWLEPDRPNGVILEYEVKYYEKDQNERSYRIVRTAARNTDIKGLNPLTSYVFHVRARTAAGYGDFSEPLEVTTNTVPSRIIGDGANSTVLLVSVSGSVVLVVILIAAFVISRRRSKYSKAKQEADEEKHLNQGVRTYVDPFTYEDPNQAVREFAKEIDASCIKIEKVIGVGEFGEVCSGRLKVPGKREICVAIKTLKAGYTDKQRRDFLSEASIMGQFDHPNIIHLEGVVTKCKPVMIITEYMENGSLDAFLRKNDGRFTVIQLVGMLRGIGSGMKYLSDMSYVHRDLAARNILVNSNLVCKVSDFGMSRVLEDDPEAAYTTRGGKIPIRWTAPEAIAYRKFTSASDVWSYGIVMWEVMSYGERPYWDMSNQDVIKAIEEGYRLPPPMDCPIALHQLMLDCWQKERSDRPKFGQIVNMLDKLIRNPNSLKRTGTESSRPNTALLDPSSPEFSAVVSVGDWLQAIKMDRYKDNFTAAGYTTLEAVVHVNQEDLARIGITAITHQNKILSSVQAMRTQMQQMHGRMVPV
For test [10], the target named is Leucine-rich repeat serine/threonine-protein kinase 2 (Homo sapiens) (UniProt Q5S007). Put plainly: Inhibition of human recombinant LRRK2 at 500 nM related to control ULK1.
The target of test [11] is Tyrosine-protein kinase BTK (Homo sapiens) (UniProt Q06187). Put plainly: Inhibition of human recombinant BTK at 15 nM in presence of ATP by radiometric assay relative to control.
Tyrosine-protein kinase BTK (Homo sapiens), sequence (Q06187 whole entry): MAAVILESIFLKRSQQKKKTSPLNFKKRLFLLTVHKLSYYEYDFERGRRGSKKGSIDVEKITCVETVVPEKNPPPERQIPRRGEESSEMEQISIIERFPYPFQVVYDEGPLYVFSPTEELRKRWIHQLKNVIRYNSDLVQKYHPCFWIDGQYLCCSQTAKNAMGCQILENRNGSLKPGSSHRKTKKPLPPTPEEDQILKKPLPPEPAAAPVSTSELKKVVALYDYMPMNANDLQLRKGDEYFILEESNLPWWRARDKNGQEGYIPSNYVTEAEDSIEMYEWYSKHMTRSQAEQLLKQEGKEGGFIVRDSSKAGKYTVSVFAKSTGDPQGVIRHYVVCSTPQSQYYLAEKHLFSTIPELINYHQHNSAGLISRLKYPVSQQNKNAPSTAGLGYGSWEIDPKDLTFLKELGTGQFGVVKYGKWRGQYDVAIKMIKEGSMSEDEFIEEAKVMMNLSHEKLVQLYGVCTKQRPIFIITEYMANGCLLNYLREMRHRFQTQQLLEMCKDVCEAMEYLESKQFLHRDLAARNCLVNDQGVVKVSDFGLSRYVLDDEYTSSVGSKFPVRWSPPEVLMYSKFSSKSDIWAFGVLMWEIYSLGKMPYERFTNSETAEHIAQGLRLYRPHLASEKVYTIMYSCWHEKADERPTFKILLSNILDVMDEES
Test [12] addresses Vascular endothelial growth factor receptor 2 (Homo sapiens) (UniProt P35968). Put plainly: Inhibition of human recombinant KDR at 15 nM in presence of ATP by radiometric assay relative to control.
In test [13] the target is T4, Serine/threonine-protein kinase 3 (Homo sapiens) (UniProt Q13188).
T4 sequence (whole entry): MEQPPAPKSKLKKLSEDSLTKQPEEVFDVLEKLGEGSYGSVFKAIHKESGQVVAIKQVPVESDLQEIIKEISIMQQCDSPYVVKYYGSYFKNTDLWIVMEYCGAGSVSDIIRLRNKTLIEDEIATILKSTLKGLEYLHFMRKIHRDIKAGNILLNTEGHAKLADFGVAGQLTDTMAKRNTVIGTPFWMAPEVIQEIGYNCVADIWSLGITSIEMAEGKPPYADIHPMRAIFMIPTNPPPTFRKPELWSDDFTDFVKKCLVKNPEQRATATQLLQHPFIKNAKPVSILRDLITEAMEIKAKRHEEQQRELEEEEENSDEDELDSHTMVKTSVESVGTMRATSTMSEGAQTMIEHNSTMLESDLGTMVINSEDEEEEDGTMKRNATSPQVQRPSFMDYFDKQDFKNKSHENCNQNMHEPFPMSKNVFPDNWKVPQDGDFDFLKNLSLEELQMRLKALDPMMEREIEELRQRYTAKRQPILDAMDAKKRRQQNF
As to the kind of experiment: Inhibition of human recombinant MST2 at 15 nM related to control ULK1.

Homeodomain-interacting protein kinase 1 (Homo sapiens), sequence (Q86Z02 whole entry, looked up): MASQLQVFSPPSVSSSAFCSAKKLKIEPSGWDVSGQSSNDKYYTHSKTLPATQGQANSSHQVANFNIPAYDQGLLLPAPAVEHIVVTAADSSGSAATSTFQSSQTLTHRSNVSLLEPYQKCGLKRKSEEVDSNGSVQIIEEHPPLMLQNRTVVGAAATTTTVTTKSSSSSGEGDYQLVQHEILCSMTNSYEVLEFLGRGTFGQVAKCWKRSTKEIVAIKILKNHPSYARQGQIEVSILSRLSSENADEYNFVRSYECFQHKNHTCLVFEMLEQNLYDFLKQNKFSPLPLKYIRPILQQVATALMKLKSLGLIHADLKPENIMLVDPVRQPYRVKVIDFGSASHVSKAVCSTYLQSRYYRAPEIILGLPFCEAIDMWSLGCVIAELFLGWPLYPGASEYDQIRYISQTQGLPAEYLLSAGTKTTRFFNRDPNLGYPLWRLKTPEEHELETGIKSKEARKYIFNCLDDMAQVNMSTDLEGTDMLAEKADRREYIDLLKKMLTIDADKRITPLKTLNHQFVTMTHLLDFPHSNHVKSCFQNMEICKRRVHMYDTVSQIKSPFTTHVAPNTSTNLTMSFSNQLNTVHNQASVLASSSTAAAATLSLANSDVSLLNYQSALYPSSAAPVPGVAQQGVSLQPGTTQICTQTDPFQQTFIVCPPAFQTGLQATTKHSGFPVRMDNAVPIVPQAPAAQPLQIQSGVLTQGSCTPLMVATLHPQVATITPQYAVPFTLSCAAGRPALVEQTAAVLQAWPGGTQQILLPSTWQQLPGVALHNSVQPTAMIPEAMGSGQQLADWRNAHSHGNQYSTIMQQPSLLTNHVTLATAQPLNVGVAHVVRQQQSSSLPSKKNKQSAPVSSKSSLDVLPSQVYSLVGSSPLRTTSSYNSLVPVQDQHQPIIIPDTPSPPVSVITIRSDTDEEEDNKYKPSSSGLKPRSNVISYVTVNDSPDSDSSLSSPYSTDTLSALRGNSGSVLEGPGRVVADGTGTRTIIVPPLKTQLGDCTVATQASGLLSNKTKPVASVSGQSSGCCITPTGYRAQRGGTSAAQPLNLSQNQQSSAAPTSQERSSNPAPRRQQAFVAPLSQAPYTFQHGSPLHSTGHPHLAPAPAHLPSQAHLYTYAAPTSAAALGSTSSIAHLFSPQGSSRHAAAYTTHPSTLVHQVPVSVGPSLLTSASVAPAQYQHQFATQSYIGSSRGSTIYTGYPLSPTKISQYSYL
Serine/threonine-protein kinase PLK3 (Homo sapiens), sequence (Q9H4B4 whole entry, looked up): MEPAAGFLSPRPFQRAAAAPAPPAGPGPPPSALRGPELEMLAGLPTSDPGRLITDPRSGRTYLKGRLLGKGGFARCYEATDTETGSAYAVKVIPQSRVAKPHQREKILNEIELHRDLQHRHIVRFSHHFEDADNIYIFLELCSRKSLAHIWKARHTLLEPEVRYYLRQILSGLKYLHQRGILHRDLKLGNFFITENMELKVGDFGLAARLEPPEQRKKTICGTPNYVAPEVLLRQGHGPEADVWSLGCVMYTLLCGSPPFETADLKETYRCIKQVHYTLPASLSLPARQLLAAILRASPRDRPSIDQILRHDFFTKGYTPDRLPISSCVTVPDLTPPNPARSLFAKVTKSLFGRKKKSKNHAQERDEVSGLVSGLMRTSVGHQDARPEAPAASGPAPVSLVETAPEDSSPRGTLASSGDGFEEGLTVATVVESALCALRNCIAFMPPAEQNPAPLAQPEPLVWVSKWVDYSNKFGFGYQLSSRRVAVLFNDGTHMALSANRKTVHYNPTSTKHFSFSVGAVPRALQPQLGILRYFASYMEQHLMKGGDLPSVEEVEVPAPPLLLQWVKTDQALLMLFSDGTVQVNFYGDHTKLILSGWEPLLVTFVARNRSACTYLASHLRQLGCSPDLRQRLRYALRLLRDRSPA
5'-AMP-activated protein kinase catalytic subunit alpha-1 (Homo sapiens), sequence (Q13131 whole entry, looked up): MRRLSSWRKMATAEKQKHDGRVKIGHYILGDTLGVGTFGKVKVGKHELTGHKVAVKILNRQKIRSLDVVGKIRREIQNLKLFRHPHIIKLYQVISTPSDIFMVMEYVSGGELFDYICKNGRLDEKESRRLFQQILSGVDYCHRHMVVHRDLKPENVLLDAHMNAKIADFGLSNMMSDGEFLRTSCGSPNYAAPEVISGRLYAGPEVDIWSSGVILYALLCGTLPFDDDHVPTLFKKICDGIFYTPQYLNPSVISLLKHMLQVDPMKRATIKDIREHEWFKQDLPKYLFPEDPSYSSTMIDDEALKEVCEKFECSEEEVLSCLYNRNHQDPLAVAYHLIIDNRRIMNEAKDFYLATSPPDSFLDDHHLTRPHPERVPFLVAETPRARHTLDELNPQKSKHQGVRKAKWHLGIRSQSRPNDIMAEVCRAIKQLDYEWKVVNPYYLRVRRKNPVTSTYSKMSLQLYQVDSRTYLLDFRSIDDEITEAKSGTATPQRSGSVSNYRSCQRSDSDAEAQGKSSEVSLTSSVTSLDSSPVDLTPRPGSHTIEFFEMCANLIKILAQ

For orientation: inhibition means the percentage by which the read-out fell short of the control. For `O=C(N[C@@H](C1CC1)C(F)(F)F)c1cc(-c2cnn3cc(-c4ccc(F)cc4)cnc23)cs1`, the inhibition in test [1] and in [2] was 0% in each case. For the same compound, the fold change (FC) in [3] turned out to be 0.11; in [4], 0.1; in [5], 0.03; in test [6], 0.
With `CNC(=O)c1ccccc1Oc1nc(Nc2cc(OC)c(OC)c(OC)c2)ncc1Br`, the inhibition was determined as 0% in [7] and 3% in [8]. For the same compound, the fold change (FC) in test [9] stood at 0.2; in test [10], 0.47.
As for `CC(C)[C@H](NC(=O)c1cc(-c2cnn3cc(-c4ccc(OCCN5CCCCC5)cc4)cnc23)cs1)C(F)(F)F`, the results for the inhibition in test [11] and in [12] were 0% and 20%, respectively. Further, the fold change (FC) in [13] worked out at 0.03.
